Results as given in ChEMBL document CHEMBL4622959, “Design, synthesis and biological evaluation of novel 6-phenyl-1,3a,4,10b-tetrahydro-2H-benzo[c]thiazolo[4,5-e]azepin-2-one derivatives as potential BRD4 inhibitors” (Bioorg Med Chem, 2020).

Tests used:
HL-60 = assay: Antiproliferative activity against human HL60 cells assessed as reduction in cell viability incubated for 72 hrs by CCK-8 assay; format: functional, cell-based; conditions: HL-60, 72 h
Outline: (§1)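 Cells grown in IMDM with 10% FBS and 1% penicillin–streptomycin at 37 °C in a CO₂ incubator and harvested in log phase. Seeded at 10,000 cells per well in 100 μL medium, cultured 12 h, then given compounds at a range of concentrations for 72 h. CCK-8 added for 1–4 h, absorbance read at 450 nm. IC₅₀ calculated from the dose-response data.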

[1] = biological target: T1, Bromodomain-containing protein 4 (Homo sapiens, UniProt O60885); assay: Displacement of APC-labeled biotinylated-avidin from […]-chelated recombinant human N-terminal GST-tagged BRD4 bromodomain 1 expressed in Escherichia coli preincubated for 15 mins followed by APC-labeled biotinylated-avidin addition and measured after 1 hr under dark condition by TR-FRET assay
MV4-11 [2] = assay: Antiproliferative activity against human MV4-11 cells assessed as reduction in cell viability incubated for 72 hrs by CCK-8 assay; format: functional, cell-based; conditions: MV4-11, 72 h; outline: as §1
MV4-11 [3] = assay: Induction of apoptosis in human MV4-11 cells assessed as live cell at 5 uM after 12 hrs by Annexin V-FITC/propidium iodide staining-based flow cytometric analysis (reference value: 97.99 %); format: functional
MV4-11 [4] = assay: Induction of apoptosis in human MV4-11 cells assessed as necrotic cell at 0.5 uM after 12 hrs by Annexin V-FITC/propidium iodide staining-based flow cytometric analysis (reference value: 0.17 %); format: functional
MV4-11 [5] = assay: Cell cycle arrest in human MV4-11 cells assessed as accumulation at G2/M phase at 0.5 uM after 12 hrs by propidium iodide staining based flow cytometric analysis (reference value: 18.19%); format: functional
MV4-11 [6] = assay: Cell cycle arrest in human MV4-11 cells assessed as accumulation at G0/G1 phase at 0.5 uM after 12 hrs by propidium iodide staining based flow cytometric analysis (reference value: 43.91%); format: functional
MV4-11 [7] = assay: Cell cycle arrest in human MV4-11 cells assessed as accumulation at S phase at 5 uM after 12 hrs by propidium iodide staining based flow cytometric analysis (reference value: 38.62%); format: functional
MV4-11 [8] = assay: Induction of apoptosis in human MV4-11 cells assessed as late apoptotic cell at 5 uM after 12 hrs by Annexin V-FITC/propidium iodide staining-based flow cytometric analysis (reference value: 1.28 %); format: functional
MV4-11 [9] = assay: Induction of apoptosis in human MV4-11 cells assessed as early apoptotic cell at 0.5 uM after 12 hrs by Annexin V-FITC/propidium iodide staining-based flow cytometric analysis (reference value: 0.56 %); format: functional
MV4-11 [10] = assay: Induction of apoptosis in human MV4-11 cells assessed as live cell at 0.5 uM after 12 hrs by Annexin V-FITC/propidium iodide staining-based flow cytometric analysis (reference value: 97.99 %); format: functional
MV4-11 [11] = assay: Cell cycle arrest in human MV4-11 cells assessed as accumulation at G0/G1 phase at 5 uM after 12 hrs by propidium iodide staining based flow cytometric analysis (reference value: 43.91%); format: functional
MV4-11 [12] = assay: Cell cycle arrest in human MV4-11 cells assessed as accumulation at G1 phase after 12 hrs by propidium iodide staining based flow cytometric analysis; format: functional
MV4-11 [13] = assay: Induction of apoptosis in human MV4-11 cells assessed as late apoptotic cell at 0.5 uM after 12 hrs by Annexin V-FITC/propidium iodide staining-based flow cytometric analysis (reference value: 1.28 %); format: functional
MV4-11 [14] = assay: Cell cycle arrest in human MV4-11 cells assessed as accumulation at G2/M phase at 5 uM after 12 hrs by propidium iodide staining based flow cytometric analysis (reference value: 18.19%); format: functional
MV4-11 [15] = assay: Induction of apoptosis in human MV4-11 cells assessed as necrotic cell at 5 uM after 12 hrs by Annexin V-FITC/propidium iodide staining-based flow cytometric analysis (reference value: 0.17 %); format: functional
MV4-11 [16] = assay: Induction of apoptosis in human MV4-11 cells assessed as early apoptotic cell at 5 uM after 12 hrs by Annexin V-FITC/propidium iodide staining-based flow cytometric analysis (reference value: 0.56 %); format: functional
MV4-11 [17] = assay: Cell cycle arrest in human MV4-11 cells assessed as accumulation at S phase at 0.5 uM after 12 hrs by propidium iodide staining based flow cytometric analysis (reference value: 38.62%); format: functional
MV4-11 [18] = assay: Induction of apoptosis in human MV4-11 cells after 12 hrs by Annexin V-FITC/propidium iodide staining-based flow cytometric analysis; format: functional, cell-based
[19] = biological target: T1, Bromodomain-containing protein 4; assay: Inhibition of BRD4 in human MV4-11 cells assessed as reduction in c-Myc expression level after 4 hrs by Western blot analysis; format: cell-based
Outline: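 Log-phase MV-4-11 cells (IMDM, 10% FBS, 1% penicillin–streptomycin, 37 °C) were treated with compound for 4 h, then lysed at 4 °C and protein quantified. Lysates were run on SDS-PAGE (10% separating, 4% stacking gel) and transferred to PVDF. Membranes were blocked 2 h in 5% non-fat milk/TBST at room temperature, probed for c-Myc, and band intensity quantified from three independent experiments.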

Row | SMILES | IC50 (HL-60) [µM] | IC50 [1] [µM] | IC50 (MV4-11 [2]) [µM] | other results
1 | COc1ccc2c(c1)C(c1ccc(Cl)cc1)=NC(CC(=O)Nc1ccc(O)cc1)c1sc(=O)n(C)c1-2 (configuration not stated) | 9.05 | 0.51 | 1.06 | 
2 | COc1ccc2c(c1)C(c1ccc(Cl)cc1)=NC(CC(=O)O)c1sc(=O)n(C)c1-2 (configuration not stated) |  | 0.87 | 2.86 | 
3 | Cc1sc2c(c1C)C(c1ccc(Cl)cc1)=N[C@@H](CC(=O)OC(C)(C)C)c1nnc(C)n1-2 | 3.46 |  |  | Activity (MV4-11 [3]): 9.58%; Activity (MV4-11 [4]): 0.06%; Activity (MV4-11 [5]): 14.56%; Activity (MV4-11 [6]): 57.35%; Activity (MV4-11 [7]): 3.35%; Activity (MV4-11 [8]): 59.31%; Activity (MV4-11 [9]): 5.23%; Activity (MV4-11 [10]): 85.57%; Activity (MV4-11 [11]): 83.64%; Activity (MV4-11 [12]): Dose-dependent effect; Activity (MV4-11 [13]): 9.14%; Activity (MV4-11 [14]): 13.01%; Activity (MV4-11 [15]): 0.24%; Activity (MV4-11 [16]): 30.87%; Activity (MV4-11 [17]): 28.09%
4 | COc1ccc2c(c1)C(c1ccc(Cl)cc1)=NC(CC(=O)N1CCOCC1)c1sc(=O)n(C)c1-2 (configuration not stated) | 7.62 | 0.48 | 0.94 | 
5 | COc1ccc2c(c1)C(c1ccc(Cl)cc1)=NC(CC(=O)Nc1ccccc1)c1sc(=O)n(C)c1-2 (configuration not stated) | 7.74 | 0.2 | 0.67 | 
6 | CCNC(=O)C[C@@H]1N=C(c2ccc(Cl)cc2)c2cc(OC)ccc2-n2c(C)nnc21 [MOLIBRESIB] |  |  | 1.23 | 
7 | CCOC(=O)CC1OC(c2ccc(Cl)cc2)c2cc(OC)ccc2-c2c1sc(=O)n2C (configuration not stated) | 5.44 | 0.48 | 0.92 | 
8 | COc1ccc2c(c1)C(c1ccc(Cl)cc1)=NC(CC(=O)NC(C)(C)C)c1sc(=O)n(C)c1-2 (configuration not stated) | 5.41 | 0.16 | 0.64 | 
9 | CCNC(=O)CC1N=C(c2ccc(Cl)cc2)c2cc(OC)ccc2-c2c1sc(=O)n2C (configuration not stated) | 12.8 | 0.74 | 1.78 | 
10 | CCOC(=O)CC1N=C(c2ccc(Cl)cc2)c2cc(OC)ccc2-c2c1sc(=O)n2C (configuration not stated) | 6.21 | 0.42 | 0.88 | 
11 | COc1ccc2c(c1)C(c1ccc(Cl)cc1)=NC(CC(=O)NC1CCCC1)c1sc(=O)n(C)c1-2 (configuration not stated) | 5.52 | 0.11 | 0.42 | Activity (MV4-11 [3]): 26.76%; Activity (MV4-11 [4]): 0.35%; Activity (MV4-11 [5]): 17.93%; Activity (MV4-11 [6]): 50.67%; Activity (MV4-11 [7]): 15.23%; Activity (MV4-11 [8]): 42.85%; Activity (MV4-11 [9]): 6.1%; Activity (MV4-11 [10]): 87.61%; Activity (MV4-11 [11]): 70.68%; Activity (MV4-11 [12]): Dose-dependent effect; Activity (MV4-11 [18]): Dose-dependent effect; Activity (MV4-11 [13]): 5.93%; Activity (MV4-11 [14]): 14.11%; Activity (MV4-11 [15]): 0.42%; Activity (MV4-11 [16]): 29.97%; Activity (MV4-11 [17]): 31.2%; inhibition [19]: Dose-dependent effect
12 | C#CCNC(=O)CC1N=C(c2ccc(Cl)cc2)c2cc(OC)ccc2-c2c1sc(=O)n2C (configuration not stated) | 8.46 | 0.21 | 0.7 | 
13 | COc1ccc2c(c1)C(c1ccc(Cl)cc1)=NC(CC(=O)N1CCCC1)c1sc(=O)n(C)c1-2 (configuration not stated) | 10.4 | 0.54 | 1.12 | 
14 | COc1ccc2c(c1)C(c1ccc(Cl)cc1)=NC(CC(=O)NC1CC1)c1sc(=O)n(C)c1-2 (configuration not stated) | 4.56 | 0.14 | 0.51 | 
15 | CCCCNC(=O)CC1N=C(c2ccc(Cl)cc2)c2cc(OC)ccc2-c2c1sc(=O)n2C (configuration not stated) |  | 1.02 | 3.48 | 
16 | COc1ccc2c(c1)C(c1ccc(Cl)cc1)=NC(CC(=O)N1CCCCC1)c1sc(=O)n(C)c1-2 (configuration not stated) | 8.69 | 0.43 | 0.91 | 
17 | COc1ccc2c(c1)C(c1ccc(Cl)cc1)=NC(CC(=O)Nc1ccc(F)cc1)c1sc(=O)n(C)c1-2 (configuration not stated) | 12.4 | 0.68 | 1.44 | 
